Here are results for six molecules from ChEMBL document CHEMBL1152379, “Synthesis and evaluation of 3''- and 4''-deoxy and -fluoro analogs of the immunostimulatory glycolipid, KRN7000” (Bioorg Med Chem Lett, 2009).

What all share (type): functional, cell-based
Test [1] deals with iNKT. Nature of the test: Immunostimulatory activity in iNKT hybridoma 1.2 cells expressing TCR Vbeta8.2 assessed as IL2 level by ELISA. Summed up: (§1)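 Glycolipid pulsed at indicated amounts onto 1 × 10^5 A20 B lymphoma cells transfected to overexpress mouse CD1d, overnight. APCs washed, then cocultured with 2 × 10^5 Vα14 iNKT hybridoma cells (2H4 Vβ7, 1.2 Vβ8.2, 1.4 Vβ10) overnight. Supernatant IL-2 measured by ELISA as TCR-recognition readout. Dose-response curves, representative of three similar experiments.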

Test [2] has as its system iNKT. Description: Immunostimulatory activity in iNKT hybridoma 1.4 cells expressing TCR Vbeta10 assessed as IL2 level by ELISA. In a few lines:
as §1

The subject of test [3] is iNKT. Nature of the test: Immunostimulatory activity in iNKT hybridoma 2H4 cells expressing TCR Vbeta7 assessed as IL2 level by ELISA. In a few lines:
as §1
Background: An ELISA detects its analyte on a solid surface through an enzyme-linked reagent.

As for `CCCCCCCCCCCCCCCCCCCCCCCCCC(=O)N[C@@H](CO[C@H]1O[C@H](CO)[C@H](O)[C@H](O)[C@H]1O)[C@H](O)CCCCCCCCCCCCCCC`, the Activity entry with iNKT [1], in the test with iNKT [2] and in the test with iNKT [3] was “Dose-dependent effect” throughout.
On to `CCCCCCCCCCCCCCCCCCCCCCCCCC(=O)N[C@@H](CO[C@H]1O[C@H](CO)[C@H](O)C[C@H]1O)[C@H](O)CCCCCCCCCCCCCCC`, for which the Activity entry in the test on iNKT [1] and in the test with iNKT [3] was “Dose-dependent effect” each time.
Regarding `CCCCCCCCCCCCCCCCCCCCCCCCCC(=O)N[C@@H](CO[C@H]1O[C@H](CO)[C@H](O)[C@H](O)[C@H]1O)[C@H](O)[C@H](O)CCCCCCCCCCCCCC`, the Activity entry in the test with iNKT [1], in the test on iNKT [2] and in the test with iNKT [3] was “Dose-dependent effect” throughout.
For the molecule `CCCCCCCCCCCCCCCCCCCCCCCCCC(=O)N[C@@H](CO[C@H]1O[C@H](CO)C[C@H](O)[C@H]1O)[C@H](O)CCCCCCCCCCCCCCC`, the Activity entry with iNKT [1] and in the test with iNKT [3] was “Dose-dependent effect” in each case.
Take `CCCCCCCCCCCCCCCCCCCCCCCCCC(=O)N[C@@H](CO[C@H]1O[C@H](CO)[C@H](F)[C@H](O)[C@H]1O)[C@H](O)CCCCCCCCCCCCCCC`: the Activity result in the test on iNKT [1], with iNKT [2] and in the test with iNKT [3] was “Dose-dependent effect” in each case.
As for `CCCCCCCCCCCCCCCCCCCCCCCCCC(=O)N[C@@H](CO[C@H]1O[C@H](CO)[C@H](O)[C@H](F)[C@H]1O)[C@H](O)CCCCCCCCCCCCCCC`, the Activity result in the test on iNKT [1] and in the test on iNKT [3] was “Dose-dependent effect” each time.
